How the values were obtained:
Rattus norvegicus [1] = assay: Creatinine level in serum upon administration of five doses was determined as measure of nephrotoxicity; Normal range = 0.20-0.80 mg/dL; type: functional, organism-based
Method in brief: (§1)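 Nephrotoxicity was assessed after five doses of compound by measuring serum blood urea nitrogen and creatinine in mg/dL by cited methods. Values are mean ± SE against a normal range.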

Rattus norvegicus [2] = assay: Alanine transferase (GPT) enzyme level in serum upon administration of five doses was determined as measure of hepatotoxicity; Normal range = 18-30 IU; type: functional
Method in brief: (§2)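 Oral dosing of the compounds as aqueous suspensions, given either as a single dose or as five doses. Hepatotoxicity was assessed from serum alanine transferase and aspartate transferase (IU) and alkaline phosphatase (KA units). Each marker was set against the normal ranges listed.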

Rattus norvegicus [3] = assay: Percent decrease in weight of triglyceride in liver wet tissue after treatment with compound at 20 mg/kg dose for seven days; type: functional
Method in brief: (§3)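 Male Wistar rats, six per group, were fed a 5% cholesterol diet for 1 week. They were dosed orally at the same time with 20 mg/kg bwt as a suspension in water, and the experiment was run three times. Serum and liver cholesterol were measured by the Zlatkis method, and liver triglyceride by the Van Handel–Zilversmit method, on about 1 g of saline-washed tissue.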

Rattus norvegicus [4] = assay: Alkaline phosphatase enzyme level in serum upon administration of five doses was determined as measure of hepatotoxicity; Normal range = 14-32 KA units; type: functional; method in brief: as §2
Rattus norvegicus [5] = assay: Alanine transferase (GPT) enzyme level in serum upon single dose administration was determined as measure of hepatotoxicity; Normal range = 18-30 IU; type: functional; method in brief: as §2
Rattus norvegicus [6] = assay: Weight of cholesterol in liver wet tissue after treatment with compound at 20 mg/kg dose for seven days; type: functional
Method in brief: (§4)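 Male Wistar rats, six per group, were fed a 5% cholesterol diet for one week while receiving compound at 20 mg/kgbwt orally as a suspension in water. Serum was separated, and about 1 g of liver, washed in ice-cold 0.85% NaCl, was taken for lipids. Cholesterol was measured by the Zlatkis method and liver triglyceride by the Van Handel–Zilversmit method. The run was repeated three times; values are mean ± SE.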

[7] = biological target: T1, 3-hydroxy-3-methylglutaryl-coenzyme A reductase (Rattus norvegicus) (UniProt P51639); assay: Ratio of HMG-CoA reductase to mevalinate
T1 sequence (whole entry): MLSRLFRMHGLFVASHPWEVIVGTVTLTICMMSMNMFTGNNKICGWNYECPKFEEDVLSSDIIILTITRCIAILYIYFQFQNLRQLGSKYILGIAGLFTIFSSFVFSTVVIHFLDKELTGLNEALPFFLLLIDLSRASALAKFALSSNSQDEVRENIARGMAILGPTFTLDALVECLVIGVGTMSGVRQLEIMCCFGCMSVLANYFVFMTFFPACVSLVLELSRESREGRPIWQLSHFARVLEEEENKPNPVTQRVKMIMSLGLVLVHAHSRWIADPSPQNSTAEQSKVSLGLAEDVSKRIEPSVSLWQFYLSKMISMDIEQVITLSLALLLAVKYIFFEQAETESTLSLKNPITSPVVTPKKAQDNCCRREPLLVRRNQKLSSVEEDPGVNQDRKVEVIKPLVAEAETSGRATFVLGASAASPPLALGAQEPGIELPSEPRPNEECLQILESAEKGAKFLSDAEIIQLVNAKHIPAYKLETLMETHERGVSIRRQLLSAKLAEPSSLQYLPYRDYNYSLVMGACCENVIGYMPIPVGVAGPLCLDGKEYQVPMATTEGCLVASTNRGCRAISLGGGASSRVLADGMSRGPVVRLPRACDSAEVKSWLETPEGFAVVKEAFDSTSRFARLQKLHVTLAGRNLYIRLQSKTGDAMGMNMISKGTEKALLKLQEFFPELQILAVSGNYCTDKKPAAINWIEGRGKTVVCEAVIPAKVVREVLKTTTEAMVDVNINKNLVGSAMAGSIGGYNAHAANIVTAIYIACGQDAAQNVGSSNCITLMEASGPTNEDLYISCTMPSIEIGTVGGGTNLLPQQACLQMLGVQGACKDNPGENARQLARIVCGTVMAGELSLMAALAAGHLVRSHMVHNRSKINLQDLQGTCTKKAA
Method in brief: (§5)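 Male Wistar rats, six per group, received a 5% cholesterol diet for 1 week plus an oral 20 mg/kg bwt dose given as a suspension in water. The experiment was run three times. Hepatic HMG-CoA reductase activity was determined by the Venugopala Rao method and expressed as the HMG-CoA/mevalonate ratio.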

Rattus norvegicus [8] = assay: Alkaline phosphatase enzyme level in serum upon single dose administration was determined as measure of hepatotoxicity; Normal range = 14-32 KA units; type: functional; method in brief: as §2
Rattus norvegicus [9] = assay: Creatinine level in serum upon single dose administration was determined as measure of nephrotoxicity; Normal range = 0.20-0.80 mg/dL; type: functional, organism-based
Method in brief: (§6)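 Nephrotoxicity was assessed after a single dose of compound by measuring serum blood urea nitrogen and creatinine in mg/dL by cited methods. Values are mean ± SE against a normal range.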

[10] = biological target: T1, 3-hydroxy-3-methylglutaryl-coenzyme A reductase (Rattus norvegicus); assay: Percent decrease in HMG-CoA reductase activity in rat; method in brief: as §5
Rattus norvegicus [11] = assay: Aspartate transferase (GOT) enzyme level in serum upon administration of five doses was determined as measure of hepatotoxicity; Normal range = 46-81 IU; type: functional; method in brief: as §2
Rattus norvegicus [12] = assay: Aspartate transferase (GOT) enzyme level in serum upon single dose administration was determined as measure of hepatotoxicity; Normal range = 46-81 IU; type: functional; method in brief: as §2
Rattus norvegicus [13] = assay: Blood urea nitrogen level in serum upon single dose administration was determined as measure of nephrotoxicity; Normal range = 5-29 mg/dL; type: functional, organism-based; method in brief: as §6
Rattus norvegicus [14] = assay: Percent decrease in weight of serum cholesterol after treatment with compound at 20 mg/kg dose for seven days; type: functional; method in brief: as §3
Rattus norvegicus [15] = assay: Weight of serum cholesterol after treatment with compound at 20 mg/kg dose for seven days; type: functional; method in brief: as §4
Rattus norvegicus [16] = assay: Blood urea nitrogen level in serum upon administration of five doses was determined as measure of nephrotoxicity; Normal range = 5-29 mg/dL; type: functional, organism-based; method in brief: as §1
Rattus norvegicus [17] = assay: Weight of triglyceride in liver wet tissue after treatment with compound at 20 mg/kg dose for seven days; type: functional; method in brief: as §4
Rattus norvegicus [18] = assay: Percent decrease in weight of cholesterol in liver wet tissue after treatment with compound at 20 mg/kg dose for seven days; type: functional; method in brief: as §3
Rattus norvegicus [19] = assay: Alkaline phosphatase enzyme level upon single dose administration was determined as measure of hepatotoxicity; Normal range = 14-32 KA units; type: functional; method in brief: as §2

| Compound | Level (Rattus norvegicus [1]) [mg/dL] | Activity (Rattus norvegicus [2]) [IU] | Decrease (Rattus norvegicus [3]) [%] | Activity (Rattus norvegicus [4]) [KA Units] | Activity (Rattus norvegicus [5]) [IU] | Weight (Rattus norvegicus [6]) [mg/g] | Ratio [7] | Activity (Rattus norvegicus [8]) [KA Units] | Level (Rattus norvegicus [9]) [mg/dL] | Decrease [10] [%] | Activity (Rattus norvegicus [11]) [IU] | Activity (Rattus norvegicus [12]) [IU] | Level (Rattus norvegicus [13]) [mg/dL] | Decrease (Rattus norvegicus [14]) [%] | Weight (Rattus norvegicus [15]) [mg/dL] | Level (Rattus norvegicus [16]) [mg/dL] | Weight (Rattus norvegicus [17]) [mg/g] | Decrease (Rattus norvegicus [18]) [%] | Activity (Rattus norvegicus [19]) [KA Units] |
| --- | --- | --- | --- | --- | --- | --- | --- | --- | --- | --- | --- | --- | --- | --- | --- | --- | --- | --- | --- |
| O=[N+]([O-])c1ccc(/C=C/CSSC/C=C/c2ccc([N+](=O)[O-])cc2)cc1 | 0.8 | 15.5 | 9.21 | 48 | 21 | 3.15 | 2.53 | 29.5 | 0.4 | 55.7 | 49 | 51 | 7.65 | 30.2 | 44.15 | 6.48 | 14.8 | 36.5 |  |
| O=C(O)c1ccc(/C=C/CSSC/C=C/c2ccc(C(=O)O)cc2)cc1 | 0.7 | 28 | 8.28 | 32.8 | 25 | 4.3 | 2.02 | 31 | 0.61 | 24.2 | 56 | 53 | 20.2 | 7.01 | 58.82 | 17.4 | 14.3 | 13.3 |  |
| Nc1ccc(/C=C/CSSC/C=C/c2ccc(N)cc2)cc1 | 0.84 | 21 | 6.71 | 46.9 | 26.5 | 4.81 | 1.74 | 40.6 | 0.55 | 7.5 | 37 | 51.5 | 13 | 5.5 | 59.76 | 14.6 | 14.6 | 3.13 |  |
| CC[C@H](C)C(=O)O[C@H]1C[C@@H](C)C=C2C=C[C@H](C)[C@H](CC[C@@H]3C[C@@H](O)CC(=O)O3)[C@H]21 [LOVASTATIN] |  |  | 36.91 |  |  | 2.84 | 2.2 |  |  | 35.4 |  |  |  | 31.2 | 43.5 |  | 9.86 | 42.3 |  |
| C=CCS[S+]([O-])CC=C (stereo unspecified) [ALLICIN] |  |  | 39.6 |  |  | 3.59 | 2.07 |  |  | 27.6 |  |  |  | 20.5 | 50.25 |  | 9.44 | 27.6 |  |
| C(=C\c1ccccc1)/CSSC/C=C/c1ccccc1 | 0.57 | 27 | 4.9 | 33.6 | 17.5 | 4.86 | 1.72 | 34 | 0.58 | 5.9 | 39 | 51 | 12.4 | 3.63 | 60.95 | 7.37 | 14.2 | 2 |  |
| COc1ccc(/C=C/CSSC/C=C/c2ccc(OC)cc2)cc1 | 0.49 | 23 | 4.91 | 25.2 | 26.5 | 4.9 | 1.68 |  | 0.59 | 3.69 | 29.5 | 49 | 7.43 | 2.05 | 61.95 | 8.48 | 14.8 | 1.2 | 45.6 |

Reference: ChEMBL document CHEMBL1137994, “Bis[3-(4'-substituted phenyl)prop-2-ene]disulfides as a new class of antihyperlipidemic compounds” (2004)
